What was measured:
[1] = biological target: T1, Alpha-1D adrenergic receptor (Rattus norvegicus) (UniProt P23944); assay: Potency against alpha-1D adrenergic receptor is determined by phenylephrine-induced contractions in rat; type: functional
T1 sequence (whole entry): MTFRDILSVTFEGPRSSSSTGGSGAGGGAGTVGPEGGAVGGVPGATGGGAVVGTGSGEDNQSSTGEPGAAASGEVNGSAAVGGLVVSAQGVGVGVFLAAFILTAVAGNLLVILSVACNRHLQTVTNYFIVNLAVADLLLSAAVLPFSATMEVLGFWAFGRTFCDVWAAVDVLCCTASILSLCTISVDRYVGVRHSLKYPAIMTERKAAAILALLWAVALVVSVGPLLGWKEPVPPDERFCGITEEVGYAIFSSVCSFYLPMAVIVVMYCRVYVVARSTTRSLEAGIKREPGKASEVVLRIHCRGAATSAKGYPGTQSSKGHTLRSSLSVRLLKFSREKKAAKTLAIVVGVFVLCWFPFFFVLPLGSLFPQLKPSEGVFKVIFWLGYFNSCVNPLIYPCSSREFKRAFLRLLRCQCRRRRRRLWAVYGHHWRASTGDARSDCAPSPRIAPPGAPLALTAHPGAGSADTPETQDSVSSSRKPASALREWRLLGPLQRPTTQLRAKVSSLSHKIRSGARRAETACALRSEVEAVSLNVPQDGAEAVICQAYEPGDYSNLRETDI
In short: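 Isolated rat aorta contracted with phenylephrine, with cumulative concentration–response curves run with and without antagonist. KB = antagonist concentration/(dose ratio − 1) by Schild, where dose ratio is the phenylephrine EC50 with antagonist over EC50 without. Means with 95% confidence limits, N = 4–6 experiments.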

[2] = biological target: T2, Alpha-1A adrenergic receptor (Homo sapiens, UniProt P35348); assay: Binding affinity towards alpha-1A adrenergic receptor expressed in human embryonic kidney (HEK293) cells; type: cell-based
T2 sequence (P35348 whole entry): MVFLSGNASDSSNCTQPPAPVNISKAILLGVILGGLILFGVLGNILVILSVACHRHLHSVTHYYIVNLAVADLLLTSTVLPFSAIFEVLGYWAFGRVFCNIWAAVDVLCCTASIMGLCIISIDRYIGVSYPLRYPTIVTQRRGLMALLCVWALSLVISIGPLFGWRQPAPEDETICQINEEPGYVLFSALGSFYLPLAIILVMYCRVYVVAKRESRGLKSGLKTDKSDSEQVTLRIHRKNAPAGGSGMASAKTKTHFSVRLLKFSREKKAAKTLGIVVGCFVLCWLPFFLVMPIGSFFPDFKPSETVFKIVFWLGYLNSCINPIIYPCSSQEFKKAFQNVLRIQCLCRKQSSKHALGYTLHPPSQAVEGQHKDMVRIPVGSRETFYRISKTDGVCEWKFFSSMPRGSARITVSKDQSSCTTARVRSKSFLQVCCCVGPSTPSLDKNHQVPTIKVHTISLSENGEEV

[3] = biological target: T3, Alpha-2A adrenergic receptor (Homo sapiens, UniProt P08913); assay: (§1) Binding affinity towards human alpha-2A adrenergic receptor expressed in Chinese Hamster ovary (CHO) cells; type: cell-based
T3 sequence (P08913 whole entry): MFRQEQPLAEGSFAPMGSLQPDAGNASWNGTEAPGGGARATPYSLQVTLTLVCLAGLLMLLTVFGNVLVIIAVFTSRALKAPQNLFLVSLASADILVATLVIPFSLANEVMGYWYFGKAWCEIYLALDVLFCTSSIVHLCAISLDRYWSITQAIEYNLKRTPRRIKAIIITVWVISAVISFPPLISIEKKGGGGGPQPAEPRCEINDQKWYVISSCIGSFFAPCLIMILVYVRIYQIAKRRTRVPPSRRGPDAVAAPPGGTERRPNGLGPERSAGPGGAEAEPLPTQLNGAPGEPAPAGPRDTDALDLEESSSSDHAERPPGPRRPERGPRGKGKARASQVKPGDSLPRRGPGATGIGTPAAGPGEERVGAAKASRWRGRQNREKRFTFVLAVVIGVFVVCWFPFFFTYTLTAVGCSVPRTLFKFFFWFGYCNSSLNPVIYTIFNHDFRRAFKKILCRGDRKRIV

[4] = biological target: T4, Alpha-2B adrenergic receptor (Homo sapiens, UniProt P18089); assay: Binding affinity towards human alpha-2B adrenergic receptor expressed in Chinese Hamster ovary (CHO) cells; type: cell-based
T4 sequence (P18089 whole entry): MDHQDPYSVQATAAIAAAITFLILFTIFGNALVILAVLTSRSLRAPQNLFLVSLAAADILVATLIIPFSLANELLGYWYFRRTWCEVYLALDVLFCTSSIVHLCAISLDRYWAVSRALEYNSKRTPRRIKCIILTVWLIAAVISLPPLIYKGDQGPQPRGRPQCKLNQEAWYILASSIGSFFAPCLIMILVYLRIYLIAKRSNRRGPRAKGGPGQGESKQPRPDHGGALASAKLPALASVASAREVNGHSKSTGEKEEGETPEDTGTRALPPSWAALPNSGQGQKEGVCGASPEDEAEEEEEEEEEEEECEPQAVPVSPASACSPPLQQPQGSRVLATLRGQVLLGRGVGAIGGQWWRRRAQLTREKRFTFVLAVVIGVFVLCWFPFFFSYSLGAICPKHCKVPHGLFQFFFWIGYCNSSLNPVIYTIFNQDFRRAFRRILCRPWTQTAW

[5] = biological target: T5, Alpha-2C adrenergic receptor (Homo sapiens, UniProt P18825); assay: Binding affinity towards human alpha-2C adrenergic receptor expressed in Chinese Hamster ovary (CHO) cells; type: cell-based
T5 sequence (P18825 whole entry): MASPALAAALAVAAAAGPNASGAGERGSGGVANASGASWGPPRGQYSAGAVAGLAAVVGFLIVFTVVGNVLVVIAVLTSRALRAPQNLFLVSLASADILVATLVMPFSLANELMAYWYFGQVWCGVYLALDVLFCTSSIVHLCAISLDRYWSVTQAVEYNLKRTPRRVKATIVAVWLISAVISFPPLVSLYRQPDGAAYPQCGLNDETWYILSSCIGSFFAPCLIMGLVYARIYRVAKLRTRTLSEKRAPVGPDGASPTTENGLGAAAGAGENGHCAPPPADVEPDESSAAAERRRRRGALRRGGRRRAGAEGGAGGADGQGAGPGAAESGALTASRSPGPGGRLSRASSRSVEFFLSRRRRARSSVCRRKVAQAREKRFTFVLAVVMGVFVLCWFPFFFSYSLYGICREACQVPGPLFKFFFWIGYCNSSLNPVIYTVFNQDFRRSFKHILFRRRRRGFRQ

[6] = biological target: T6, Alpha-1B adrenergic receptor (Homo sapiens, UniProt P35368); assay: Binding affinity towards human alpha-1B adrenergic receptor expressed in human embryonic kidney (HEK293) cells
T6 sequence (P35368 whole entry): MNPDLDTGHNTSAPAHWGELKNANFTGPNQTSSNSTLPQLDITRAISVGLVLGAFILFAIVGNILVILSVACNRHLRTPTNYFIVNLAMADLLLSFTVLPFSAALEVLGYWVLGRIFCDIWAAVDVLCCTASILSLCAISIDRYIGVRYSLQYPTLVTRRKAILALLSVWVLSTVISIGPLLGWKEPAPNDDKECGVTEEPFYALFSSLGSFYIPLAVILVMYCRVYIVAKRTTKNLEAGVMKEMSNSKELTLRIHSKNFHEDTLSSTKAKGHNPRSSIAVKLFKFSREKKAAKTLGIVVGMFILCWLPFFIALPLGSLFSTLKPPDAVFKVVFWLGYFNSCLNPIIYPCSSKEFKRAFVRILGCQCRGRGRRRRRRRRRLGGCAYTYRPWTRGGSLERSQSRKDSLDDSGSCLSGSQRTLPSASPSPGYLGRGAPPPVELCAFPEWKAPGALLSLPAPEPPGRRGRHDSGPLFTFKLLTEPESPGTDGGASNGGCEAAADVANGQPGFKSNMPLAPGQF

[7] = biological target: T7, Alpha-1D adrenergic receptor (Homo sapiens, UniProt P25100); assay: Binding affinity towards human alpha-1D adrenergic receptor expressed in human embryonic kidney (HEK293) cells
T7 sequence (P25100 whole entry): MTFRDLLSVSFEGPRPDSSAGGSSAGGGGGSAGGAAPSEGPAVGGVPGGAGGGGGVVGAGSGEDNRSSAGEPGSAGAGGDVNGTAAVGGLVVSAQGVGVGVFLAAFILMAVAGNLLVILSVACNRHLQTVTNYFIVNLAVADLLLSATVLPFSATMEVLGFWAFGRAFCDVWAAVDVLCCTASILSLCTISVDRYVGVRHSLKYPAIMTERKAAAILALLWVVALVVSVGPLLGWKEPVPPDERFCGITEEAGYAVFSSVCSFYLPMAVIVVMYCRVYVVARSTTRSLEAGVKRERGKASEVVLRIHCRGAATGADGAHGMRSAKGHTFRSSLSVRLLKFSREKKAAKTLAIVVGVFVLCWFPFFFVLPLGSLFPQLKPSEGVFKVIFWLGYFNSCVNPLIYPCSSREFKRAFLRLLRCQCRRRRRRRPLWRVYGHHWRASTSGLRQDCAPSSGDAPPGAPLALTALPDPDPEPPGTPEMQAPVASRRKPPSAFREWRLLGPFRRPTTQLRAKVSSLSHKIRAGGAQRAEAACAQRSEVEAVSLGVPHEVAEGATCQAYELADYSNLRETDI

[8] = biological target: T3, Alpha-2A adrenergic receptor; assay: as §1; type: functional, cell-based

Cc1ccc(N(NC2=NCCO2)c2cccc(O)c2)cc1 was tested, and the Kb [1] was 13000 nM, the Ki [2] was 5620 nM and the Ki [3] was 18600 nM.

For Cc1ccc(N(NC2=NCCN2)c2cccc(O)c2)cc1, the Kb [1] was 2.9 nM, the Ki [2] was 26.8 nM and the Ki [3] was 23.8 nM. The Ki [4] was 18 nM, the Ki [5] was 12.8 nM and the Ki [6] was 843 nM. For the same compound, the Ki [7] was 49.7 nM.

In the case of COc1cccc(N(NC2=NCCN2)c2ccc(C)cc2)c1, the Kb [1] is reported as 7.4 nM, the Ki [2] is reported as 19.9 nM and the Ki [3] is reported as 6.3 nM. It also gave a Ki [4] of 7.3 nM, a Ki [5] of 3.8 nM and a Ki [6] of 103 nM. The Ki [7] was 17.5 nM.

Work on COc1cccc(N(NC2=NCCO2)c2ccc(C)cc2)c1 yielded a Kb [1] greater than 30000 nM, a Ki [8] of 24600 nM and a Ki [2] of 5740 nM.

Reference: ChEMBL document CHEMBL1143453 (Bioorg Med Chem Lett, 2005)
